This note sets out measurements from ChEMBL document CHEMBL4152210, “Design, synthesis, anti-lung cancer activity, and chemosensitization of tumor-selective MCACs based on ROS-mediated JNK pathway activation and NF-κB pathway inhibition” (Eur J Med Chem, 2018).

Experiment [1] concerns the target Mitogen-activated protein kinase 8/9 (Homo sapiens) (UniProt P45983+P45984). Put plainly: Induction of JNK 1/2 phosphorylatyion in human A549 cells at 10 uM pretreated with 5 mM NAC for 1 hr followed by compound addition and measured after 6 hrs by Western blot analysis. It is filed as cell-based. Put shortly: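 A549 exposed at 10 µM for varying times, or at various concentrations for 6 h. Inhibition arms pretreated 1 h with SP600125 (10 µM) or NAC (5 mM) before 10 µM for 6 h. Lysates run on 10% SDS-PAGE and transferred to PVDF. p-JNK probed, GAPDH as loading control.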

The subject of experiment [2] is A549. Kind of experiment: Induction of apoptosis in human A549 cells assessed as increase in PARP level after 24 hrs by Western blot analysis. Format: functional, cell-based. Summed up: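 A549 treated at 1, 5 or 10 µM, or with BMS345541 (20 µM), for 24 h. Cleaved PARP and Bax detected by western blot (10% SDS-PAGE, PVDF, 5% milk block, HRP secondary).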
The test system of experiment [3] is A549. Kind of experiment: Chemosensitization activity in human A549 cells assessed as inhibition of clonogenic growth at 0.25 uM in presence of 9 uM cisplatin incubated for 2 days followed by replacement of growth media and measured after 8 days by crystal violet staining-based assay relative to control. Format: functional. Summed up:
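A549 seeded at 1000 cells per well in 6-well plates, exposed to drug alone or combined with cisplatin or 5-Fu over a concentration series. Drug-containing medium replaced after 2 days. After a further 8 days, fixed with 1% methanol/1% formaldehyde and stained with 0.5% crystal violet. Percent inhibition at each concentration calculated relative to control.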

SMILES strings stand for the structures. Calls of active or inactive are those of the source. The calls are words filed in the database; no cut-off is given here.

Sequence of Mitogen-activated protein kinase 8/9 (Homo sapiens) (P45983 whole entry, looked up): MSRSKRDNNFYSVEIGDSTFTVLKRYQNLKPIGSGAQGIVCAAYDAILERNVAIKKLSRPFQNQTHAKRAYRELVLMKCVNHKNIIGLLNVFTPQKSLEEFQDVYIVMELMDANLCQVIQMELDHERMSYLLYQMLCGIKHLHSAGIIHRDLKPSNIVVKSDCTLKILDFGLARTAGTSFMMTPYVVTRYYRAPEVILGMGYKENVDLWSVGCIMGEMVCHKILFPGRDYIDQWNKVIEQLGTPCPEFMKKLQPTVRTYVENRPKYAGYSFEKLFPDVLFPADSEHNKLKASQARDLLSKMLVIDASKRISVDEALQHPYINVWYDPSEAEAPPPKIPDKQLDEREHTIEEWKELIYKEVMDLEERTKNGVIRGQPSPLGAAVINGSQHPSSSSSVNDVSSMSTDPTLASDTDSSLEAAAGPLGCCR
Sequence of Mitogen-activated protein kinase 8/9 (Homo sapiens) (P45984 whole entry, looked up): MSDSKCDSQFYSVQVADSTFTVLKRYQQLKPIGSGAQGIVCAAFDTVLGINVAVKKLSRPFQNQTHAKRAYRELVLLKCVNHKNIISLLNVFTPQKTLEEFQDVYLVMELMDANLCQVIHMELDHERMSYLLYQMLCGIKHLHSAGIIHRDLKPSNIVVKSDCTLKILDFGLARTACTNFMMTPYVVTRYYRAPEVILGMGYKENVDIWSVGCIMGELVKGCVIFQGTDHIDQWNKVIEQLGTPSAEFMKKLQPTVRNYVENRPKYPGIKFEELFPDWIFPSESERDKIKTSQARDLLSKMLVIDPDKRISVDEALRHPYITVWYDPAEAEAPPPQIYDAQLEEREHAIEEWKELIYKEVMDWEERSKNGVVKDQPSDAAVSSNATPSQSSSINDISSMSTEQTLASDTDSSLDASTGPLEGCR

As to `COc1cc(/C=C2\CN(C)C/C(=C\c3cc(OC)c(OC)c(OC)c3)C2=O)cc(OC)c1OC`, in experiment [1], the result was inactive. Further, the Activity entry with A549 [2] is “Dose-dependent effect”. The “inhibition (INH)” value in the experiment with A549 [3] is on record as 99%.
